In brackets after ≈: the same amount, converted by molar mass.
Key:
[1] = Drug uptake in mouse CSF at 0.5 mg/kg, iv at 30 mins; format: ADME, organism-based, Cerebrospinal fluid; set-up: dose 0.5 mg/kg, route intravenous; details: read-out: Drug uptake
Outline: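 CSF drug concentration was measured 30 min after a 0.5 mg/kg intravenous dose.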

[2] = molecular target: T1, Neuropeptide Y receptor type 5 (Mus musculus, UniProt O70342); test: Displacement of [125I]PYY from mouse NPY-Y5 receptor
T1 sequence (O70342 whole entry): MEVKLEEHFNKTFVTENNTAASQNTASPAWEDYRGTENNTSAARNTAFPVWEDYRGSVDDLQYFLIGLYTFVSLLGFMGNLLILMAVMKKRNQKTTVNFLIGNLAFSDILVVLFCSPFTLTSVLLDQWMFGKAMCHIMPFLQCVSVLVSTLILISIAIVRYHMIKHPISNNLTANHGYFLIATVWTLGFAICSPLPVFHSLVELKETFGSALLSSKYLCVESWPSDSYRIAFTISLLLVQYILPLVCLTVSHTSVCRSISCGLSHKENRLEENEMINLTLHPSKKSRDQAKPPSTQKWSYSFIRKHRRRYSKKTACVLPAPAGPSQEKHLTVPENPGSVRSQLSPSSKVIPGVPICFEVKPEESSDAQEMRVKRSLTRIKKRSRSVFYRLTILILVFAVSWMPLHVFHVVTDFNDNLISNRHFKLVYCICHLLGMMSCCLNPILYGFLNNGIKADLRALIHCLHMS

in vitro = details: human, liver microsomes
Rattus norvegicus = species on record: Rattus norvegicus; test: in vitro; details: liver microsomes
physchem = details: pH 6.8
Mus musculus [3] = test: Toxicity in mouse assessed as appearance of abnormal behavior at 6.25 to 25 mg/kg, po bid measured for 21 days; format: organism-based; set-up: dose 6.25-25 mg/kg, route oral; details: in vivo, 504 h
Outline: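 Diet-induced obese mice were given compound orally for 21 days and watched for abnormal behavior during dosing.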

Mus musculus [4] = test: Antiobesity activity against DIO mouse assessed as reduction of body weight administered as po bid measured for 21 days; format: functional, organism-based
Outline: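 Diet-induced obese mice were dosed orally for 21 days, with body weight gain compared against a control group (n = 7).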

Mus musculus [5] = test: Antiobesity activity in DIO mouse assessed as reduction of [cPP1to7, NPY19 to 23, Ala31, Aib32, Gln42]-induced food intake at 12.5 mg/kg, po administered 1 hr prior to [cPP1to7, NPY19 to 23, Ala31, Aib32, Gln42] induction measured after 2 hrs relative to vehicle-treated control; format: functional; set-up: scale not given: the % may be the effect or the level left
Outline: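 Mice received oral compound at 12.5 mg/kg 1 h before treatment with a Y5-selective agonist peptide. Food intake was then compared with the increase the agonist induces.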

Structure (SMILES) | concentration at 0.5 h [1] | IC50 [2] | remaining at 0.5 h (in vitro) | remaining at 0.5 h (Rattus norvegicus) | solubility kinetic (physchem) | Activity (Mus musculus [3]) | Activity (Mus musculus [4]) | Activity (Mus musculus [5])
CCS(=O)(=O)c1ccc2[nH]c(SCc3cccc(Cl)c3)nc2c1 |  | 12.1 nM | 63.7% | 0.13% | 27.5 µM (≈ 10.1 µg/mL) |  |  | 
CCS(=O)(=O)c1ccc2[nH]c(Oc3ccc(-c4ccccn4)cc3)nc2c1 |  | 4.07 nM |  |  | > 50 µM |  |  | 
CCS(=O)(=O)c1ccc2nc(Oc3ccc(-c4ccccc4)cn3)[nH]c2c1 |  | 96.4 nM | 89.2% | > 99.9% | 45.2 µM (≈ 17.2 µg/mL) |  |  | 
CCS(=O)(=O)c1ccc2[nH]c(C3(c4ccc(-c5ccccc5)cc4)CC3)nc2c1 |  | 608 nM | 88.5% | 81.3% | 0.5 µM (≈ 0.201 µg/mL) |  |  | 
CCS(=O)(=O)c1ccc2nc(OCCc3ccccc3)[nH]c2c1 |  | 25 nM | 88.1% | 37.6% | > 50 µM |  |  | 
CCS(=O)(=O)c1ccc2[nH]c(Oc3cccc(-c4ccccc4)c3)nc2c1 |  | 9.55 nM | 29.1% | 77.3% | 4.2 µM (≈ 1.59 µg/mL) |  |  | 
CCS(=O)(=O)c1ccc2nc(Cc3ccc(-c4ccccc4)cc3)[nH]c2c1 |  | 112 nM | 87.6% | 74.3% | 3 µM (≈ 1.13 µg/mL) |  |  | 
CCS(=O)(=O)c1ccc2nc(OCc3cccc(Cl)c3)[nH]c2c1 |  | 80.4 nM | 88.5% | 37.9% | 49.9 µM (≈ 17.5 µg/mL) |  |  | 
CCS(=O)(=O)c1ccc2[nH]c(C(=O)c3ccc(-c4ccccc4)cc3)nc2c1 |  | 2.61 nM | > 99.9% | > 99.9% | 0.3 µM (≈ 0.117 µg/mL) |  |  | 
CCS(=O)(=O)c1ccc2nc(C(F)(F)c3ccc(-c4ccccc4)cc3)[nH]c2c1 |  | 48.6 nM | 0.1% | 78.3% | 0.3 µM (≈ 0.124 µg/mL) |  |  | 

The next lines start with results.

concentration at 0.5 h [1] | IC50 [2] | remaining at 0.5 h (in vitro) | remaining at 0.5 h (Rattus norvegicus) | solubility kinetic (physchem) | Structure (SMILES) | Activity (Mus musculus [3]) | Activity (Mus musculus [4]) | Activity (Mus musculus [5])
1.7 ng/mL | 4.39 nM | 97.9% | 83.8% | > 50 µM | CCS(=O)(=O)c1ccc2nc(OCC(F)(F)c3ccccc3)[nH]c2c1 |  |  | 
 | 3.75 nM | > 99.9% | 93.8% | 6.1 µM (≈ 2.35 µg/mL) | CCS(=O)(=O)c1ccc2[nH]c(O[C@H]3CC[C@H](c4ccccc4)CC3)nc2c1 |  |  | 
 | 7.11 nM | 97.1% | 86.2% | > 50 µM | CCS(=O)(=O)c1ccc2nc(Oc3cccc(OC(F)(F)F)c3)[nH]c2c1 |  |  | 
 | 41.2 nM | > 99.9% | 88.4% | > 50 µM | CCS(=O)(=O)c1ccc2[nH]c(Oc3cccc(C(F)(F)F)c3)nc2c1 |  |  | 
 | 22.4 nM | 92.8% | 91.6% | > 50 µM | CCS(=O)(=O)c1ccc2[nH]c(Oc3ccc(OC(F)(F)F)cc3)nc2c1 |  |  | 
 | 3190 nM |  |  | > 50 µM | CCS(=O)(=O)c1ccc2[nH]c(Oc3ccccc3C(F)(F)F)nc2c1 |  |  | 
 | 2.82 nM | > 99.9% | > 99.9% | 2.5 µM (≈ 0.946 µg/mL) | CCS(=O)(=O)c1ccc2[nH]c(Oc3ccc(-c4ccccc4)cc3)nc2c1 |  |  | 
 | 98.1 nM | 95.2% | 86.9% | > 50 µM | CCS(=O)(=O)c1ccc2nc(Oc3ccc(C(F)(F)F)cc3)[nH]c2c1 |  |  | 
2.9 ng/mL | 2.92 nM | 98.6% | > 99.9% | 39.7 µM (≈ 15.1 µg/mL) | CCS(=O)(=O)c1ccc2[nH]c(Oc3ccc(-c4ccccc4)nc3)nc2c1 | Non-toxic | Dose-dependent effect | 50.8%
